Measurements published in ChEMBL document CHEMBL5696442, “Discovery of type II inhibitors of TGFβ-activated kinase 1 (TAK1) and mitogen-activated protein kinase kinase kinase kinase 2 (MAP4K2)” (J Med Chem, 2015).

What was measured:
Type in all cases: cell-based
[1] = biological target: Proto-oncogene tyrosine-protein kinase Src (Homo sapiens, UniProt P12931); assay: Inhibition of SRC ACT labeling site in human A-375 cells at 0.5 uM by KiNativ Profiling analysis relative to control
[2] = biological target: Cyclin-dependent kinase 2 (Homo sapiens) (UniProt P24941); assay: Inhibition of CDK2 Lys1 labeling site in human A-375 cells at 5 uM by KiNativ Profiling analysis relative to control
Procedure, shortened: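 Intact A375 melanoma cells were treated with compound at 5 or 0.5 μM, then lysed. Lysate kinases were labeled with a lysine-reactive ATP or ADP-biotin probe (KiNativ). Inhibition is read as protection of each kinase labeling site from probe labeling.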

[3] = biological target: T1, Mitogen-activated protein kinase kinase kinase 3 (Homo sapiens) (UniProt Q99759); assay: Inhibition of MAP3K3 Lys1 labeling site in human A-375 cells at 5 uM by KiNativ Profiling analysis relative to control
T1 sequence (whole entry): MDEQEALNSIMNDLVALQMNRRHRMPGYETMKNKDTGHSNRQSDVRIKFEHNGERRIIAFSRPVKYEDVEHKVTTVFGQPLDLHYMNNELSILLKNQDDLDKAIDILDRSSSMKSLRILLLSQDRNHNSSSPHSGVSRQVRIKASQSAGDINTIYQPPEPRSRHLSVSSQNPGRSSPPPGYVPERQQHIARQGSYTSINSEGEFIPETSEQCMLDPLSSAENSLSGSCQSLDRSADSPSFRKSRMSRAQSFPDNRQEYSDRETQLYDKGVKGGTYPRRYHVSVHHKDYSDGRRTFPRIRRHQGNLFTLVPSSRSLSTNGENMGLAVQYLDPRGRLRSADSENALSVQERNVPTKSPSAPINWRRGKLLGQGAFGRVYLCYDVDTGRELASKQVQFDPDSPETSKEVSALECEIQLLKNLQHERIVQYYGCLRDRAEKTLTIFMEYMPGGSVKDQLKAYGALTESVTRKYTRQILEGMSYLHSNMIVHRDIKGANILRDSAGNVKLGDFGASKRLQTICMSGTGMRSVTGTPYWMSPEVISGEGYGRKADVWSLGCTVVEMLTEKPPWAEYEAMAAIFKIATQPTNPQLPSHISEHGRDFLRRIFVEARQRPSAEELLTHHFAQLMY

[4] = biological target: Serine/threonine-protein kinase SIK3 (Homo sapiens) (UniProt Q9Y2K2); assay: Inhibition of QSK Lys2 labeling site in human A-375 cells at 5 uM by KiNativ Profiling analysis relative to control
[5] = biological target: Mitogen-activated protein kinase kinase kinase 1 (Homo sapiens) (UniProt Q13233); assay: Inhibition of MAP3K1 Lys2 labeling site in human A-375 cells at 0.5 uM by KiNativ Profiling analysis relative to control
Sequence of Mitogen-activated protein kinase kinase kinase 1 (Homo sapiens) (Q13233 whole entry): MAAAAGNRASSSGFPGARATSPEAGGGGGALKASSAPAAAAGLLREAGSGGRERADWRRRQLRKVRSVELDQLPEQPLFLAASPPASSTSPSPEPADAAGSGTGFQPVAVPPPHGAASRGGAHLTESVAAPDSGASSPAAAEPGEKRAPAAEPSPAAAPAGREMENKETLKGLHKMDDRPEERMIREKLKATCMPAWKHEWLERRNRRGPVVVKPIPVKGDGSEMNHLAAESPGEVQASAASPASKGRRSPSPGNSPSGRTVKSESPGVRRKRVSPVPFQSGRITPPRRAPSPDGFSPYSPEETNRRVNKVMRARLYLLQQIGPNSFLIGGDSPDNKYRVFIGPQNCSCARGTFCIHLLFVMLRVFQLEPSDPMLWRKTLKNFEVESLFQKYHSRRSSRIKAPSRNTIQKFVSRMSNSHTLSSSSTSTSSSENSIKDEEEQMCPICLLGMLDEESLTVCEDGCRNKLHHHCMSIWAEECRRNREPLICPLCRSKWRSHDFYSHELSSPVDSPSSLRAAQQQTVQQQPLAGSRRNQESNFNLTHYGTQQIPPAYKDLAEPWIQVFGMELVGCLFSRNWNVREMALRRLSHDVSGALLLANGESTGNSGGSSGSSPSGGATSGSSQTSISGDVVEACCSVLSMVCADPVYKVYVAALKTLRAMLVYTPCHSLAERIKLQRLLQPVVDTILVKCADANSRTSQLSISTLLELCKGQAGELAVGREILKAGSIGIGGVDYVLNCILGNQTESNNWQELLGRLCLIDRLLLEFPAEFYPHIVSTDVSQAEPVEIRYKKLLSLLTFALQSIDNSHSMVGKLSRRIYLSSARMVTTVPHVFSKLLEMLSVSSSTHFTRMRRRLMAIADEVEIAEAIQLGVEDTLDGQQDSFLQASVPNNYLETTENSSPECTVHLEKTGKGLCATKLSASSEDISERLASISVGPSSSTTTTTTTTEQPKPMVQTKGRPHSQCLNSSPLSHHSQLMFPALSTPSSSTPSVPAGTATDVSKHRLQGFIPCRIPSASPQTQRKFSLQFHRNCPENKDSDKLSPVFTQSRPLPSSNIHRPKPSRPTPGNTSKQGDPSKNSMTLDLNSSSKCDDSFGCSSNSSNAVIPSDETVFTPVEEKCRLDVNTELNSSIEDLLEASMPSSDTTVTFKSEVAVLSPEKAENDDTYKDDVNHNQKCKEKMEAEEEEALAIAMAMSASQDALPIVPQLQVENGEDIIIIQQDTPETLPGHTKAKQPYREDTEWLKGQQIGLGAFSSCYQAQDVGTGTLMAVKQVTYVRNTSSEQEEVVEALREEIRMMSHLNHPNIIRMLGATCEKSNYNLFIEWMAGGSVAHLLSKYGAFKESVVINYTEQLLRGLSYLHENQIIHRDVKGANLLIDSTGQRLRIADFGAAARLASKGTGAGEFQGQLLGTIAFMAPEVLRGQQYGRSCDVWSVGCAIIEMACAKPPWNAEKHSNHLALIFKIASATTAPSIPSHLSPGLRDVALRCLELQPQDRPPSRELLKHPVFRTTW

[6] = biological target: T2, Serine/threonine-protein kinase 3 (Homo sapiens) (UniProt Q13188); assay: Inhibition of MST2 Lys2 labeling site harbouring DIKAGNILLNTEGHAK in human A-375 cells at 0.05 uM by KiNativ Profiling analysis relative to control
T2 sequence (whole entry): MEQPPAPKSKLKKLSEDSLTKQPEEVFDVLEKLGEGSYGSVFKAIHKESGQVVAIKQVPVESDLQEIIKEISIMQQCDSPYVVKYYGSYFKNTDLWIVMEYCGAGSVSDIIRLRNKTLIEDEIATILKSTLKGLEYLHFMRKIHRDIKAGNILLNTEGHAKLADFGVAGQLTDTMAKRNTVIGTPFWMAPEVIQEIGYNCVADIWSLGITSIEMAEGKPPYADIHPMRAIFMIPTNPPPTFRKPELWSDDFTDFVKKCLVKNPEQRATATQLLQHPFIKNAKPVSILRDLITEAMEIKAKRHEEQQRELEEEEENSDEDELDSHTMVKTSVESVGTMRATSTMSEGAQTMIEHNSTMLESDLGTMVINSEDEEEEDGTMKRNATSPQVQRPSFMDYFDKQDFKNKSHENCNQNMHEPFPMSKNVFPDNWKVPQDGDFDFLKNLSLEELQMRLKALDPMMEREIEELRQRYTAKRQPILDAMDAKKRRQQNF

[7] = biological target: T3, Serine/threonine-protein kinase Nek9 (Homo sapiens) (UniProt Q8TD19); assay: Inhibition of NEK9 Lys1 labeling site harbouring RTEDDSLVVWKEVDLTR in human A-375 cells at 0.05 uM by KiNativ Profiling analysis relative to control
T3 sequence (whole entry): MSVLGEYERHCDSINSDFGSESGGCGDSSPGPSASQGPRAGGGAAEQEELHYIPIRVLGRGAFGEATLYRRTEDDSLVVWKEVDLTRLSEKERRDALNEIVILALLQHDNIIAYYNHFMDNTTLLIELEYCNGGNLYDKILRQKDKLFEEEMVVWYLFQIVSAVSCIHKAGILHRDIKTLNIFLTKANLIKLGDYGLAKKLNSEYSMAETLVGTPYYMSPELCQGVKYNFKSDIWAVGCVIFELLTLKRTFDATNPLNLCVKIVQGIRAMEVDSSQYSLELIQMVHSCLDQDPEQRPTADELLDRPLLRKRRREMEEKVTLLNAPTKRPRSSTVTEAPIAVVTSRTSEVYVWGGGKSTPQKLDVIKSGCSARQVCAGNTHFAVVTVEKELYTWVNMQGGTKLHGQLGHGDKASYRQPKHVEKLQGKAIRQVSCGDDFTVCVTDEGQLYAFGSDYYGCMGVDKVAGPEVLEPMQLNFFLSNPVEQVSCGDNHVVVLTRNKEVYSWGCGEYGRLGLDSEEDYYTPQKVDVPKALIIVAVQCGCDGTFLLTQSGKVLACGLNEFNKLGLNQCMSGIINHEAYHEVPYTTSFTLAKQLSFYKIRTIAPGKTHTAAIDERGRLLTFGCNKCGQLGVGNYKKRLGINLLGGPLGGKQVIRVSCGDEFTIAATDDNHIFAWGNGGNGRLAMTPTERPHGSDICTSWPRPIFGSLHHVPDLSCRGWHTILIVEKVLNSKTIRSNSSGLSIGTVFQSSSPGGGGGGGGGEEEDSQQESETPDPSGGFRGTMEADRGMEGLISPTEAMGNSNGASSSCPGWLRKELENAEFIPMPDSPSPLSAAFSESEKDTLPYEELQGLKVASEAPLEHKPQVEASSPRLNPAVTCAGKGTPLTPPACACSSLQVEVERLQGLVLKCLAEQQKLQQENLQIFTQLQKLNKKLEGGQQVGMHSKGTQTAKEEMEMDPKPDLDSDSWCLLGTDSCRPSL

[8] = biological target: Serine/threonine-protein kinase WNK1 (Homo sapiens) (UniProt Q9H4A3); assay: Inhibition of Wnk1 ACT labeling site in human A-375 cells at 0.05 uM by KiNativ Profiling analysis relative to control
Sequence of Serine/threonine-protein kinase WNK1 (Homo sapiens) (Q9H4A3 whole entry, looked up): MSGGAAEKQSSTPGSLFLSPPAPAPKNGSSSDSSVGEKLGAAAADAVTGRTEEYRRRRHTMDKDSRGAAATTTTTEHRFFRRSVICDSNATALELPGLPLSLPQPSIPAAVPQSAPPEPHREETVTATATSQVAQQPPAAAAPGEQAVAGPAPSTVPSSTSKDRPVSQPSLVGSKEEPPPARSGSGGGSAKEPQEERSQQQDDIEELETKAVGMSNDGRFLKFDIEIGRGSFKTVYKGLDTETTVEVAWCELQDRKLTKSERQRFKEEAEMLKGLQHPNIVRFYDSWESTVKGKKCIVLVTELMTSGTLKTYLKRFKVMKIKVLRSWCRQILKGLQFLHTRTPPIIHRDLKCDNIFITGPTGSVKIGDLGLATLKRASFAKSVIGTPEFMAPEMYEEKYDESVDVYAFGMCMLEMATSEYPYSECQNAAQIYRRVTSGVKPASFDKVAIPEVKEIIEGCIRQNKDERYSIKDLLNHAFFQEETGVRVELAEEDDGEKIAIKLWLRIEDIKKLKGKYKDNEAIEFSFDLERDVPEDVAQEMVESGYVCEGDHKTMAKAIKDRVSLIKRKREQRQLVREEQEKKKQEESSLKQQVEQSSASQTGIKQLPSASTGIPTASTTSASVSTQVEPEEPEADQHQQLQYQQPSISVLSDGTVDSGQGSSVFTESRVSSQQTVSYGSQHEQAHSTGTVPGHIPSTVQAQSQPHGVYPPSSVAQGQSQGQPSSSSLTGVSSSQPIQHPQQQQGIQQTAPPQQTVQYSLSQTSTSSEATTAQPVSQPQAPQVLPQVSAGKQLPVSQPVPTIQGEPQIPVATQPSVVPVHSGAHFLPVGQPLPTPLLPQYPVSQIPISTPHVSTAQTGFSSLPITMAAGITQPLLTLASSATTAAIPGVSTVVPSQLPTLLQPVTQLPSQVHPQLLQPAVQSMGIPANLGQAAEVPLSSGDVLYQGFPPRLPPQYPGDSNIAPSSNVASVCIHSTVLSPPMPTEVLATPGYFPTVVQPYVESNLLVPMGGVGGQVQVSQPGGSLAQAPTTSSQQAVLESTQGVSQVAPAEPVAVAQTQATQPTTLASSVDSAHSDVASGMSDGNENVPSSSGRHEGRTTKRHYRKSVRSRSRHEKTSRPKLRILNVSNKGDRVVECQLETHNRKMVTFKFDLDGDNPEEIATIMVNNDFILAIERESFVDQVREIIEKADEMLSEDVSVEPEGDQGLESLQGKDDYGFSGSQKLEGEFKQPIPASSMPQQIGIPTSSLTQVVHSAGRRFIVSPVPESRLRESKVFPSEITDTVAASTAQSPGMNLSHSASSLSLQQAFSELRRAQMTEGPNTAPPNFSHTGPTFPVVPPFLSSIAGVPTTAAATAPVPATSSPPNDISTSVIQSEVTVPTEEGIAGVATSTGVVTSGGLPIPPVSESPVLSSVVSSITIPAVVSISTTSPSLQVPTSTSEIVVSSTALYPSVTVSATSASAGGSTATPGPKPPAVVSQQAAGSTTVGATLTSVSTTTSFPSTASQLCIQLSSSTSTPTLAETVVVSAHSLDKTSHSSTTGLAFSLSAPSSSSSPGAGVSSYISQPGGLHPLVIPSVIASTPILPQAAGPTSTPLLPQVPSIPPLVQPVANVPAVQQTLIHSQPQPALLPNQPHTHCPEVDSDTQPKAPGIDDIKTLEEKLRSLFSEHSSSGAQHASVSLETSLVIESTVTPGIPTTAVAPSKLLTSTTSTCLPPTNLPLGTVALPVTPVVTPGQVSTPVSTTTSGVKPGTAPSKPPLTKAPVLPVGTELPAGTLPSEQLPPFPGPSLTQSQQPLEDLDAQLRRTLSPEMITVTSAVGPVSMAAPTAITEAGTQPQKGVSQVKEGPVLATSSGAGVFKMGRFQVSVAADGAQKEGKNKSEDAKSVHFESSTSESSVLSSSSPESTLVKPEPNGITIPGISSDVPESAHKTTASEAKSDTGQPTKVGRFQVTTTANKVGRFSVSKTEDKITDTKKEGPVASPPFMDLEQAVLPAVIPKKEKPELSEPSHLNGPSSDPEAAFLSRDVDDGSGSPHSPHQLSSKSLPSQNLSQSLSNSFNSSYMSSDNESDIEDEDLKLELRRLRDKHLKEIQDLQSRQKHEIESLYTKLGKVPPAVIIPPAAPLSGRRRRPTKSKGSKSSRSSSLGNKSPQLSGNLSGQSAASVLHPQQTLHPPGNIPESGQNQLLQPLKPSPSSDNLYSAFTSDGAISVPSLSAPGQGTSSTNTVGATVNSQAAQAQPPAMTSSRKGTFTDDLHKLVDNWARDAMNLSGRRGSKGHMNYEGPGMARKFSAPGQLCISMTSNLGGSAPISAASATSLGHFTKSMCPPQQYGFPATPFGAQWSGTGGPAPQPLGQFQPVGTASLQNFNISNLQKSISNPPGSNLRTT

Sequence of Proto-oncogene tyrosine-protein kinase Src (P12931 2-536 limits assumed): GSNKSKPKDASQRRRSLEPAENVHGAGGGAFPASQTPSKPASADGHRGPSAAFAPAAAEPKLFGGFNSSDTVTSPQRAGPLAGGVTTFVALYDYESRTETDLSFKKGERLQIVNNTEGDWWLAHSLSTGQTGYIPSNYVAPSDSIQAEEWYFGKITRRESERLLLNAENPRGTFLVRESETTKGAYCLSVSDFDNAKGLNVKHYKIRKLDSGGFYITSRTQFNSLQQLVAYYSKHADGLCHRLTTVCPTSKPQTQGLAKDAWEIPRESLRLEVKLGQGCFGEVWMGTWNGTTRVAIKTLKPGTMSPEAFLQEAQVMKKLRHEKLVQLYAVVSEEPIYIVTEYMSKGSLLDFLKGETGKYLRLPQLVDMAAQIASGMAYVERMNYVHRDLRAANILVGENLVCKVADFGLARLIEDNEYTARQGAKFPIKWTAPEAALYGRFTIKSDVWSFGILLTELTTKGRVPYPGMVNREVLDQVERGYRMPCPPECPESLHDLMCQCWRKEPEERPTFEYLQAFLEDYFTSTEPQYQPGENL

SMILES | inhibition [1] [%] | inhibition [2] [%] | inhibition [3] [%] | inhibition [4] [%] | inhibition [5] [%] | inhibition [6] [%] | inhibition [7] [%] | inhibition [8] [%]
CCN1CCN(Cc2ccc(NC(=O)c3ccc(C)c(Oc4ccnc5[nH]ccc45)c3)cc2C(F)(F)F)CC1 | 36.5 | 37.3 | 77.1 | 29.6 | 39.7 | 4.7 | 1.8 | 10.3
CCN1CCN(Cc2ccc(NC(=O)c3ccc(C)c(/C=C/c4cnc5[nH]ccc5c4OC)c3)cc2C(F)(F)F)CC1 | 72.6 | 17.6 | 80.4 | 28.6 | 43.9 | -7 | 18.8 | 10.1
